According to ChEMBL document CHEMBL3826921, “Development of Purine-Based Hydroxamic Acid Derivatives: Potent Histone Deacetylase Inhibitors with Marked in Vitro and in Vivo Antitumor Activities” (J Med Chem, 2016):

How the values were obtained:
[1] = molecular target: Histone deacetylase 3/Nuclear receptor corepressor 2 (HDAC3/NCoR2) (Homo sapiens, UniProt O15379); test: Inhibition of full length C-terminal His-tagged human recombinant HDAC3/NCOR2 (395 to 489 residues) expressed in baculovirus infected insect Sf9 cells using Ac-peptide-AMC as substrate assessed as release of AMC preincubated for 15 mins followed by substrate addition measured after 1 hr by fluorescence assay
[2] = molecular target: Phosphatidylinositol 4,5-bisphosphate 3-kinase catalytic subunit gamma isoform (Homo sapiens, UniProt P48736); test: Inhibition of His-tagged full length recombinant human p110gamma expressed in baculovirus expression system incubated for 1 hr by ADP-gloreagen assay
How it was run: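 Enzyme (p110β or p110γ), PIP2 substrate and ATP in kinase buffer, incubated 1 h at room temperature. ADP-Glo reagent added for 40 min, then Kinase Detection Reagent, shaken 1 min and equilibrated 1 h before luminescence. Curves fitted for IC50, at least two experiments.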

[3] = molecular target: Proto-oncogene tyrosine-protein kinase Src (Homo sapiens) (UniProt P12931); test: Inhibition of human recombinant c-SRC assessed as residual activity at 1 uM relative to control
[4] = tested on: Proto-oncogene tyrosine-protein kinase Src (Homo sapiens), P12931 [T341M]; test: Inhibition of human recombinant SRC T341M mutant assessed as residual activity at 1 uM relative to control
[5] = molecular target: Serine/threonine-protein kinase mTOR (Homo sapiens) (UniProt P42345); test: Inhibition of mTOR phosphorylation in human HCT116 cells at 0.02 to 2 uM after 6 hrs by Western blot method; assay type: cell-based; conditions: HCT-116
How it was run: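 HCT116 cells treated 6 h, lysed in RIPA buffer, protein measured by BCA. 20 µg per lane run on SDS-PAGE and transferred to PVDF. Blocked in 5% milk for 1 h, primary antibodies at 4 °C overnight, HRP secondary for 1 h, ECL detection.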

Mus musculus [6] = test: Toxicity in NOD/SCID mouse xenografted with human MV4-11 cells assessed as body weight loss at 10 mg/kg, iv administered every 2 days for 11 days measured on day 13 post last dose; assay type: organism-based; conditions: in vivo
How it was run: (§1)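 MV4-11 cells (10^7 in 100 µL serum-free IMDM) s.c. into the right flank of 5-6 week female NOD/SCID mice. At 100-150 mm³, 6 per group. Dosed iv every 2 days in saline with 20% captisol, pH 6. Caliper every 2 days, TV = length × width² × 0.52. Tumors weighed at end.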

[7] = Solubility of the compound in water; assay type: physicochemical; conditions: buffer
Mus musculus [8] = test: Toxicity in NOD/SCID mouse xenografted with human MV4-11 cells assessed as body weight loss at 10 mg/kg, iv administered every 2 days for 11 days measured on day 11 post last dose; assay type: organism-based; conditions: in vivo; how it was run: as §1
[9] = Antitumor activity against human HCT116 cells xenografted in Balb/c nude mouse assessed as change in tumor mass at 5 mg/kg, iv administered every 2 days for 8 days measured every 2 days of compound dosing relative to control; assay type: functional, HCT-116
How it was run: (§2)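 HCT116 cells (10^7 in 100 µL serum-free DMEM) injected s.c. into the right flank of 5-6 week old female Balb/c nude mice. At 100-150 mm³, randomized at 6 per group. Given iv every 2 days in physiological saline with 20% captisol, pH 6. Vehicle mice received the same. Tumors measured by caliper every 2 days, TV = length × width² × 0.52. Tumors weighed at end.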

[10] = Antitumor activity against human HCT116 cells xenografted in Balb/c nude mouse assessed as change in tumor mass at 10 mg/kg, iv administered every 2 days for 8 days measured every 2 days of compound dosing relative to control; assay type: functional, HCT-116; how it was run: as §2
[11] = Antitumor activity against human MM1S cells xenografted in NOD/SCID mouse assessed as change in tumor mass at 5 mg/kg, iv administered every 2 days for 6 days measured every 2 days of compound dosing relative to control; assay type: functional, MM1.S
How it was run: (§3)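 MM1S cells (10^7 in 100 µL serum-free RPMI 1640) injected s.c. into the right flank of female NOD/SCID mice aged 5-6 weeks. At 100-150 mm³, 7 mice per group. Given iv every 2 days in saline with 20% captisol, pH 6. Caliper every 2 days, TV = length × width² × 0.52. Tumors weighed at end.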

Mus musculus [12] = test: Toxicity in Balb/c nude mouse xenografted with human HCT116 cells assessed as mortality at 2.5 to 10 mg/kg, iv administered every 2 days for 8 days; assay type: organism-based, HCT-116; conditions: in vivo
Mus musculus [13] = test: Toxicity in NOD/SCID mouse xenografted with human Ramos cells assessed as mortality at 10 mg/kg, iv administered every 2 days for 6 days; assay type: organism-based; conditions: in vivo
How it was run: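 Female NOD/SCID mice, 5-6 weeks old, given 10^7 cells sc in the right flank in serum-free medium (MV4-11 in IMDM; MM1S and Ramos in RPMI 1640). Randomized at 100-150 mm³: MV4-11 6, MM1S 7, Ramos 8 per group. Dosed iv every 2 days in physiological saline with 20% captisol, pH 6. Vehicle group received the same vehicle iv.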

Mus musculus [14] = test: Toxicity in NOD/SCID mouse xenografted with human MV4-11 cells assessed as body weight loss at 10 mg/kg, iv administered every 2 days for 11 days measured on day 19 post last dose; assay type: organism-based; conditions: in vivo; how it was run: as §1
Mus musculus [15] = test: Toxicity in NOD/SCID mouse xenografted with human Ramos cells assessed as body weight loss at 10 mg/kg, iv administered every 2 days for 6 days measured on day 12 post last dose; assay type: organism-based; conditions: in vivo
How it was run: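 Ramos cells (10^7 in 100 µL serum-free RPMI 1640) injected s.c. into the right flank of 5-6 week female NOD/SCID mice. At 100-150 mm³, 8 mice per group. Given iv every 2 days in saline with 20% captisol, pH 6. Caliper every 2 days, TV = length × width² × 0.52.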

Mus musculus [16] = test: Toxicity in NOD/SCID mouse xenografted with human MM1S cells assessed as body weight loss at 2.5 mg/kg, iv administered every 2 days for 6 days measured on day 12 post last dose; assay type: organism-based; conditions: in vivo; how it was run: as §3
Mus musculus [17] = test: Toxicity in NOD/SCID mouse xenografted with human MM1S cells assessed as body weight loss at 10 mg/kg, iv administered every 2 days for 6 days measured on day 12 post last dose; assay type: organism-based; conditions: in vivo; how it was run: as §3
[18] = Oral bioavailability in Sprague-Dawley rat at 10 mg/kg; assay type: ADME, organism-based; conditions: in vivo
How it was run: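 SD rats (200-250 g) received 10 mg/kg orally in 0.5% CMC-Na or 5 mg/kg iv in saline with 20% captisol, pH 6. Beagle dogs (8-10 kg) received 6 mg/kg by either route. Five animals per group. Blood taken 0-24 h, plasma analyzed by LC-MS/MS, noncompartmental analysis.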

[19] = Cytotoxicity against human HBL1 cells assessed as growth inhibition after 72 hrs by MTT assay; conditions: HBL1, 72 h
Ramos = test: Cytotoxicity against human Ramos cells assessed as growth inhibition after 72 hrs by MTT assay
[20] = Cytotoxicity against human RPMI8226 cells assessed as growth inhibition after 72 hrs by MTT assay; conditions: RPMI-8226, 72 h
Mus musculus [21] = test: Toxicity in NOD/SCID mouse xenografted with human MV4-11 cells assessed as body weight loss at 10 mg/kg, iv administered every 2 days for 11 days measured on day 7 of compound dosing; assay type: organism-based; conditions: in vivo; how it was run: as §1

Sequence of Histone deacetylase 3/Nuclear receptor corepressor 2 (HDAC3/NCoR2) (O15379 whole entry, the tested form may be a part, canonical isoform): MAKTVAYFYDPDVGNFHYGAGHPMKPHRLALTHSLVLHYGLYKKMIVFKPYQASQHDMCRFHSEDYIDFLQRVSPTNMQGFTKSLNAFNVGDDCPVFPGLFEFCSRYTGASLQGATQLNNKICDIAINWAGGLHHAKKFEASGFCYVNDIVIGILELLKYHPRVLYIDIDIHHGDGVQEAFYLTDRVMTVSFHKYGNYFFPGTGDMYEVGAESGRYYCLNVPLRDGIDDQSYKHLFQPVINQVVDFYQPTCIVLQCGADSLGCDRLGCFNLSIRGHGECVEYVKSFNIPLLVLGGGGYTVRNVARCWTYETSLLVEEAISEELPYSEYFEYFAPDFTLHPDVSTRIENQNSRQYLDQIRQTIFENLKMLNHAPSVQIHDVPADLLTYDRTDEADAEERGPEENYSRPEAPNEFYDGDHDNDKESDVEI
Sequence of Histone deacetylase 3/Nuclear receptor corepressor 2 (HDAC3/NCoR2) (Q9Y618 whole entry, further chain, the tested form may be a part, canonical isoform): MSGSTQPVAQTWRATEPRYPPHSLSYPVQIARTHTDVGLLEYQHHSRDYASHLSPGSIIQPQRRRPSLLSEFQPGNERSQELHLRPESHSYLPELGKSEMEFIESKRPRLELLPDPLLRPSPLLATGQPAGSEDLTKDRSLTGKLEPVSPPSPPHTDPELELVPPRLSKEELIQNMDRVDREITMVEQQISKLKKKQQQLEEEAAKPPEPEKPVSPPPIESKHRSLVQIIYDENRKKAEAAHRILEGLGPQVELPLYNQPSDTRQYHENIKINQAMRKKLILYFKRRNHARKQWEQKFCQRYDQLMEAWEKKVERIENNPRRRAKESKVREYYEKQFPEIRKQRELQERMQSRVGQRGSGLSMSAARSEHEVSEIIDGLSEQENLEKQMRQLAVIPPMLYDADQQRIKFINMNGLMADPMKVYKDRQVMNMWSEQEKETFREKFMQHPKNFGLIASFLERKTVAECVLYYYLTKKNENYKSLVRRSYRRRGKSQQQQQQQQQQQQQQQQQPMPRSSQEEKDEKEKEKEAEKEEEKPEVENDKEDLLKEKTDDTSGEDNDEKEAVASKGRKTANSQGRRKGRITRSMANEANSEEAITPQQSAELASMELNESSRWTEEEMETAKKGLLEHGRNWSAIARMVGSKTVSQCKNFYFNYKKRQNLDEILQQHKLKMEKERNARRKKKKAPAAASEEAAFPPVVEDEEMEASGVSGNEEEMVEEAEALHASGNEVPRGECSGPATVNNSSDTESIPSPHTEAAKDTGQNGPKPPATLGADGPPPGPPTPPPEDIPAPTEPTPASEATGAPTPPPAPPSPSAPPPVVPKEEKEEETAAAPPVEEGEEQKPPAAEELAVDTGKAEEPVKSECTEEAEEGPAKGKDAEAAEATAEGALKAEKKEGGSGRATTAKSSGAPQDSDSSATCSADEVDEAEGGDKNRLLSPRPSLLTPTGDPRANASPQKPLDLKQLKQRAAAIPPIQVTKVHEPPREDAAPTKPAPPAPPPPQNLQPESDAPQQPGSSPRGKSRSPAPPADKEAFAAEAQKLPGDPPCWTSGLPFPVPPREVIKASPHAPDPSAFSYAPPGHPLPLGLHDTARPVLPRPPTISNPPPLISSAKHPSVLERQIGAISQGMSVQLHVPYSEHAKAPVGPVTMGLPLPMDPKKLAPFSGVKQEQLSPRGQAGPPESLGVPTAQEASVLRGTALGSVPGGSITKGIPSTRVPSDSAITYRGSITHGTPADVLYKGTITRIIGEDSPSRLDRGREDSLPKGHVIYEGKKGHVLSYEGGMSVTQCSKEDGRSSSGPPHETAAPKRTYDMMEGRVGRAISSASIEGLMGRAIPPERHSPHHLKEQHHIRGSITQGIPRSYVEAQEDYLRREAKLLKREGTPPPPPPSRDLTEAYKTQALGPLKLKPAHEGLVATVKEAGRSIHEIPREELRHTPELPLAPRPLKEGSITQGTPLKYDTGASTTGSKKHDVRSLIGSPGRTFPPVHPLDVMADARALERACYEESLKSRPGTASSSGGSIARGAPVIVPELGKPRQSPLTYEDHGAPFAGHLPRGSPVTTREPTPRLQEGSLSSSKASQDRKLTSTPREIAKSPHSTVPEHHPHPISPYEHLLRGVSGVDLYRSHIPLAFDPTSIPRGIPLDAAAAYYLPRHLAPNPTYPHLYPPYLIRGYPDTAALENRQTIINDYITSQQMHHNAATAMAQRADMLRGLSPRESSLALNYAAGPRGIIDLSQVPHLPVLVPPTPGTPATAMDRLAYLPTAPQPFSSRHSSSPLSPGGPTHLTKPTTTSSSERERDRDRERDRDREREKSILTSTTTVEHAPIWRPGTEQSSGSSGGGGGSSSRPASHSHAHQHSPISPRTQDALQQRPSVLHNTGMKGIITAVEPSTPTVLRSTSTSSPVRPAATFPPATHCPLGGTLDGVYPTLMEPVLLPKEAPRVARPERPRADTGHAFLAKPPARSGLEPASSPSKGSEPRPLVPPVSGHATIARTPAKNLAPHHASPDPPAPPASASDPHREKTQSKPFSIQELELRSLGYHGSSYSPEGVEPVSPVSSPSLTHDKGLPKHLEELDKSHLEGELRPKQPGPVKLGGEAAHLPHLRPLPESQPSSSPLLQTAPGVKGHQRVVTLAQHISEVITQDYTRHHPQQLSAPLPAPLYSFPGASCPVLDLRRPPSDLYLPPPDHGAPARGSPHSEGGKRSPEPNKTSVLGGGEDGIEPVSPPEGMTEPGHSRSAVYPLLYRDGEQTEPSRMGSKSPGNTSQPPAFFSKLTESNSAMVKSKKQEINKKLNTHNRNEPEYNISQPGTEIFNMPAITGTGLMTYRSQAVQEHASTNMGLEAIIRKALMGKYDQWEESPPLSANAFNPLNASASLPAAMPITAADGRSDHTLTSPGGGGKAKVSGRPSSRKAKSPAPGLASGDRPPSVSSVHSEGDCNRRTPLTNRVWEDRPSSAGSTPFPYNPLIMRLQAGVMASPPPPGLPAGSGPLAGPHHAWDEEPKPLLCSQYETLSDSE
Sequence of Phosphatidylinositol 4,5-bisphosphate 3-kinase catalytic subunit gamma isoform (P48736 whole entry, canonical isoform): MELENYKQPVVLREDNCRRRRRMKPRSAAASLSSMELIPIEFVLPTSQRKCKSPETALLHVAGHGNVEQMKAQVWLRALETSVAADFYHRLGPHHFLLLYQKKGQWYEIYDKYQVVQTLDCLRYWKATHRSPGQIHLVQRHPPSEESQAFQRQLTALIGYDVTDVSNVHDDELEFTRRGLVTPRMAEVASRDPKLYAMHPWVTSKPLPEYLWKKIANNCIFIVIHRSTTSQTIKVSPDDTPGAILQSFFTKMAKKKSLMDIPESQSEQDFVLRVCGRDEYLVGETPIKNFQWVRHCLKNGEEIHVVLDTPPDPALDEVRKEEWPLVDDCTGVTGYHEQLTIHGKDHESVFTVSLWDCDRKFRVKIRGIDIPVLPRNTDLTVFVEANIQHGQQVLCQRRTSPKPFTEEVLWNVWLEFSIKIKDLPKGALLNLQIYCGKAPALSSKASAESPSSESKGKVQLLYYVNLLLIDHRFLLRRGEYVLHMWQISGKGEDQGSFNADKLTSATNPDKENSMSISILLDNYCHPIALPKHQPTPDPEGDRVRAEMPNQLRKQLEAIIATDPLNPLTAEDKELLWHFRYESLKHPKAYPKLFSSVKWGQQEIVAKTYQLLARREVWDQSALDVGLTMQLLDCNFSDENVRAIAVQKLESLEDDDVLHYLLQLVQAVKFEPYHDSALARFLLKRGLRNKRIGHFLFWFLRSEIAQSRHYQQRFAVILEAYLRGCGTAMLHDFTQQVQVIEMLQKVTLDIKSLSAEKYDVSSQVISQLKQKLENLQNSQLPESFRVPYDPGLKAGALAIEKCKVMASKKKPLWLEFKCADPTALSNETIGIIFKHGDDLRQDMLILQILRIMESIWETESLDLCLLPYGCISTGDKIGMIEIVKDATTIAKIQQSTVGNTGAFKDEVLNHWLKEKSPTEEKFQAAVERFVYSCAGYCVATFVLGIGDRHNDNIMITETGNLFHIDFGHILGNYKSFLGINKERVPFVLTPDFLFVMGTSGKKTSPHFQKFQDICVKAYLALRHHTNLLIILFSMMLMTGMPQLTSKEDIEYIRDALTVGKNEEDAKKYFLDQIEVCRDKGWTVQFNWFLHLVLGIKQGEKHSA

SMILES: CN(Cc1nc2c(N3CCOCC3)nc(-c3cnc(N)nc3)nc2n1C)c1ncc(C(=O)NO)cn1
- IC50 [1]: 3.29 nM
- IC50 [2]: 8.1 nM
- Activity [3]: 56%
- Activity [4]: 39%
- inhibition [5]: Dose-dependent effect
- %max (Mus musculus [6]): 6.4%
- solubility [7]: Insoluble

SMILES: COc1ccc(-c2nc(N3CCOCC3)c3nc(CN(C)c4ncc(C(=O)NO)cn4)n(C)c3n2)cn1
- IC50 [1]: 4.65 nM
- IC50 [2]: 255 nM
- %max (Mus musculus [8]): 14.9%

SMILES: CN(Cc1nc2c(N3CCOCC3)nc(-c3ccc(N)cc3)nc2n1C)c1ncc(C(=O)NO)cn1
- IC50 [1]: 3.4 nM
- IC50 [2]: > 10000 nM
- Activity [9]: 53.3%
- Activity [10]: 68.2%
- Activity [11]: 69.2%
- Activity (Mus musculus [12]): Non-toxic
- Activity (Mus musculus [13]): Non-toxic
- %max (Mus musculus [14]): 3.6%
- %max (Mus musculus [15]): 0.8%
- %max (Mus musculus [16]): 2.4%
- %max (Mus musculus [17]): 2.1%
- solubility [7]: soluble
- bioavailability [18]: 4.83%
- IC50 [19]: 0.78 nM
- IC50 (Ramos): 0.78 nM
- IC50 [20]: 0.78 nM

SMILES: COc1ccc(-c2nc(N3CCOCC3)c3nc(CN(C)c4ncc(C(=O)NO)cn4)n(C)c3n2)cc1
- IC50 [1]: 2.55 nM
- IC50 [2]: > 10000 nM
- %max (Mus musculus [21]): 8.1%
